Test results taken from publication PMC4324837 (Antiviral research, 2014).
Where a name gives a salt, the structure may show the parent alone. Numbered stars: 1 amine (or outer) side, 2 acyl side, 3 side chain; on linkers, the order of the positions; unused ones are H or OH. Bridge positions count the residues as written; N and C are the ends. Square brackets hold non-standard residues; d marks the D form. Peptide text beside a SMILES is read from it. I, II: the chains in the order shown. Actinocin(9to1) = Cc1c2oc3c(C)ccc(C(=O)[*:1])c3nc-2c(C(=O)[*:2])c(N)c1=O; NMeV = CN[C@H](C(=O)O)C(C)C; Sar = CNCC(=O)O

Key:
MRC5 cells [1] = test: CC50 / cell viability by NucGreen staining, MRC5 cells; assay type: cell-based, Human; conditions: MRC5 cells, 0-5μM, 19 hours, NucGreen
CMV AD169IE2-YFP [2] = test: in vitro; assay type: cell-based, Human cytomegalovirus; conditions: MRC5 cells; for Selective Ratio (CC50/EC50) / selectivity ratio: AD169IE2-YFP; for selectivity ratio: human, Selective Ratio (CC50/EC50)
CMV AD169IE2-YFP [3] = test: High-content screen, IE2-YFP nuclear fluorescence in infected MRC5 cells; assay type: cell-based, Human cytomegalovirus; conditions: for activity at 5.6 µM: Human betaherpesvirus 5, MRC5, 16 h, read-out: YFP Intensity (%); for reduction of YFP intensity: primary screen, screening dose (5μM printed elsewhere in the source)
[4] = CC50 / cell viability by NucGreen staining, MRC5 cells; assay type: cell-based, Human; conditions: human
CMV = test: Addition of compound after infection; assay type: cell-based, Human cytomegalovirus; conditions: added up to 4hpi, data not shown
CMV AD169 = test: Immunoblot of viral early protein US11 in infected MRC5 cells; assay type: cell-based, Human cytomegalovirus; conditions: MRC5, AD169-WT MOI 3, 20 hpi; for US11 protein level in infected cells: 50 or 500nM of respective compound
How it was run: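 MRC5 cells were pretreated 1 h at 37 °C with test compound or 0.1% DMSO, infected with wild-type AD169 (MOI 3), then washed once with DMEM before analysis.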

CMV AD169IE2-YFP [5] = test: Multi-cycle infection study, YFP+ cells under long-term convallatoxin treatment; assay type: cell-based, Human cytomegalovirus
How it was run: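 MRC5 cells, 10,000/well in 96-well plates, received DMEM with test compound (0, 5, 10 or 50 nM) in sextuplicate. In one plate this was followed immediately by AD169 IE2-YFP infection (MOI 0.5) or medium alone. In the other, cells were infected (MOI 0.5) or mock-infected for 36 h before compound-containing medium was added. IE2-YFP-positive cells were read on a fluorescent plate reader up to 168 hpi.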

MRC5 cells [6] = test: Cell viability under prolonged treatment, uninfected MRC5 fibroblasts, NucGreen; assay type: cell-based, Human; conditions: 5nM, throughout the timecourse (up to 168 hours)
How it was run: (§1)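 Uninfected MRC5 fibroblasts, 10,000/well in 96-well plates, were kept in DMEM with test compound (0, 5, 10 or 50 nM) in sextuplicate for up to 168 h. NucGreen dead-cell staining was read on a fluorescent plate reader. Percent viability used the total cell number of DMSO-treated wells as 100%, plotted at 72, 120 and 168 hpi.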

[7] = as above; assay type: cell-based, Human; conditions: human, uninfected MRC5 fibroblasts
How it was run: as §1

CMV AD169IE2-YFP [8] = assay type: cell-based, Human cytomegalovirus; conditions: MRC5, MOI 0.5, compound present until 24 hpi
[9] = Cell viability by NucGreen staining, ARPE-19 cells; assay type: cell-based; conditions: human
How it was run: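 ARPE-19 cells, 10,000/well in 96-well plates, were exposed next day to test compound in DMEM, in sextuplicate. After 19 h, NucGreen dead-cell stain went into three of six wells per condition for 10 min at RT. Total cells were counted by fixing with 4% paraformaldehyde and adding NucGreen for 10 min. Signal was read on a fluorescent plate reader, and % viability was taken from NucGreen-positive counts of treated versus total cells.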

CMV TB40/EFLAG-YFP = test: EC50 of convallatoxin, clinical strain reporter virus in ARPE-19 cells; assay type: cell-based, Human cytomegalovirus; conditions: Human betaherpesvirus 5, ARPE-19
How it was run: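 ARPE-19 cells, 10,000/well in 96-well plates, got DMEM with test compound (0-10 nM) the next day, in sextuplicate. They were then infected with TB40/E FLAG-YFP (US28 replaced by FLAG-YFP; MOI 20). YFP+ cells were counted at 120 hpi on an Acumen eX3 cytometer, with positive meaning above 2 SD of background. % infection was set against DMSO-treated cells; EC50 came from a three-parameter log(inhibitor)-response fit of mean values.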

COc1cc(C2c3cc4c(cc3C(O)C3COC(=O)C23)OCO4)cc(OC)c1O (stereo not drawn) [4′-demethyl-epipodophyllotoxin]
CC50 (MRC5 cells [1]): > 5000 nM
Selective Ratio (CC50/EC50) (CMV AD169IE2-YFP [2]): >1.5

Cc1c2oc3c(C)ccc(C(=O)N[C@@H]4C(=O)N[C@H](C(C)C)C(=O)N5CCC[C@H]5C(=O)N(C)CC(=O)N(C)[C@@H](C(C)C)C(=O)O[C@@H]4C)c3nc-2c(C(=O)N[C@@H]2C(=O)N[C@H](C(C)C)C(=O)N3CCC[C@H]3C(=O)N(C)CC(=O)N(C)[C@@H](C(C)C)C(=O)O[C@@H]2C)c(N)c1=O [Actinomycin D] (I: T[dV]P[Sar][NMeV] / II: T[dV]P[Sar][NMeV]; ester I:1-I:C, II:1-II:C; linker I:N-II:N via Actinocin(9to1))
activity at 5.6 µM (CMV AD169IE2-YFP [3]): 5.8 ± 0.11%

COc1ccc(C[C@H]2NC[C@H](O)[C@H]2OC(C)=O)cc1 [Anisomycin]
EC50 (CMV AD169IE2-YFP [2]; MOI 3, 1 h pretreatment, 0-5μM, 18 hpi): 170 nM

CC(=O)O[C@@H]1C[C@@]2(C)[C@H](c3ccoc3)C[C@H]3O[C@]32[C@]2(C)C(=O)C(O)=C3C(C)(C)C(=O)C=C[C@]3(C)[C@@H]12 [Anthothecol]
activity at 5.6 µM (CMV AD169IE2-YFP [3]): 27.5 ± 0.55%
CC50 at 19 h [4]: 700 nM
Selective Ratio (CC50/EC50) (CMV AD169IE2-YFP [2]): 0.4
Selective Ratio (CC50/EC50) (CMV AD169IE2-YFP [2]; listed as anthothecol): < 30

COc1cc2c(c(OC)c1OC)-c1ccc(OC)c(=O)cc1[C@@H](NC(C)=O)CC2 [Colchicine]
activity at 5.6 µM (CMV AD169IE2-YFP [3]): 17.3 ± 0.34%
CC50 at 19 h [4]: > 5000 nM
effect on infection when added after infection (CMV): reduced infection
US11 protein level in infected cells (CMV AD169): lower levels of US11

C[C@@H]1O[C@@H](O[C@H]2CC[C@]3(C=O)[C@H]4CC[C@]5(C)[C@@H](C6=CC(=O)OC6)CC[C@]5(O)[C@@H]4CC[C@]3(O)C2)[C@H](O)[C@H](O)[C@H]1O [Convallatoxin]
activity at 5.6 µM (CMV AD169IE2-YFP [3]): 27.8 ± 0.87%
fluorescent expression relative to DMSO-treated cells (CMV AD169IE2-YFP [5]; 5nM, added at 0hpi, by 100hpi): approximately half
number of YFP+ cells compared to DMSO (CMV AD169IE2-YFP [5]; MRC5, MOI 0.5, 5, 10 or 50nM added simultaneously with virus (0hpi)): reduced the number of YFP+ cells in a dose-dependent manner
number of YFP+ cells (CMV AD169IE2-YFP [5]; MRC5, MOI 0.5, treatment of infected cells at 36hpi): significant decrease of YFP+ cells
CC50 at 19 h [4]: > 5000 nM
viability at 19 h, 5 µM [4]: 100%
effect on cell viability (MRC5 cells [6]): no detectable effect
viability at 120 h, 0.01 µM [7]: 79%
viability at 120 h, 0.05 µM [7]: 61%
viability at 168 h, 0.01 µM [7]: 91%
viability at 168 h, 0.05 µM [7]: 82%
selectivity ratio (CMV AD169IE2-YFP [2]): > 454
YFP fluorescence (% infection vs DMSO) (CMV AD169IE2-YFP [8]; followed 9 days, ganciclovir 12μM): significant decrease in fluorescence
decrease in virus titer compared to ganciclovir treatment (CMV AD169IE2-YFP [8]; plaque assay of supernatants): ~10 fold
US11 protein level in infected cells (CMV AD169): lower levels of US11
US11 expression (CMV AD169; convallatoxin 5-50nM (all concentrations)): blocked the expression of US11 at all concentrations
viability at 19 h, 10 nM [9]: ~80%
EC50 (CMV TB40/EFLAG-YFP): 0.1 nM

C[C@@H]1C[C@@H]([C@H](O)CC2CC(=O)NC(=O)C2)C(=O)[C@@H](C)C1 [Cycloheximide]
activity at 5.6 µM (CMV AD169IE2-YFP [3]): 11.2 ± 1.8%

COc1ccc2c(c1OC)C(=O)O[C@@H]2[C@H]1c2c(cc3c(c2OC)OCO3)CCN1C [Noscapine]
activity at 5.6 µM (CMV AD169IE2-YFP [3]): 106%

COc1cc([C@@H]2c3cc4c(cc3[C@H](O)[C@H]3COC(=O)[C@H]23)OCO4)cc(OC)c1OC [Podofilox]
activity at 5.6 µM (CMV AD169IE2-YFP [3]): 14.5 ± 0.31%
CC50 at 19 h ([4]; MRC5 cells): > 5000 nM
selectivity ratio (CMV AD169IE2-YFP [2]): > 192
US11 protein level in infected cells (CMV AD169): lower levels of US11

CN(C)C(=S)SSC(=S)N(C)C [Thiram]
activity at 5.6 µM (CMV AD169IE2-YFP [3]): 14 ± 0.29%
CC50 at 19 h ([4]; MRC5 cells): 2200 nM
Selective Ratio (CC50/EC50) (CMV AD169IE2-YFP [2]): <0.4
Selective Ratio (CC50/EC50) (CMV AD169IE2-YFP [2]; listed as thiram): < 30

CC[C@]1(O)C[C@@H]2CN(CCc3c([nH]c4ccccc34)[C@@](C(=O)OC)(c3cc4c(cc3OC)N(C)[C@H]3[C@@](O)(C(=O)OC)[C@H](OC(C)=O)[C@]5(CC)C=CCN6CC[C@]43[C@@H]65)C2)C1 [Vinblastine sulfate]
activity at 5.6 µM (CMV AD169IE2-YFP [3]): 24.2 ± 0.48%

CC[C@]1(O)C[C@H]2CN(CCc3c([nH]c4ccccc34)[C@@](C(=O)OC)(c3cc4c(cc3OC)N(C=O)[C@H]3[C@@](O)(C(=O)OC)[C@H](OC(C)=O)[C@]5(CC)C=CCN6CC[C@]43[C@@H]65)C2)C1 [Vincristine sulfate]
activity at 5.6 µM (CMV AD169IE2-YFP [3]): 26.6 ± 0.53%
CC50 at 19 h [4]: 40 nM
Selective Ratio (CC50/EC50) (CMV AD169IE2-YFP [2]): 3.4

CC[C@H]1CN2CCc3cc(OC)c(OC)cc3[C@@H]2C[C@@H]1C[C@H]1NCCc2cc(OC)c(OC)cc21 [emetine]
reduction of YFP intensity (CMV AD169IE2-YFP [3]): 41%

C[C@@H]1O[C@@H](O[C@H]2C[C@@H](O)[C@]3(CO)[C@H]4[C@H](O)C[C@]5(C)[C@@H](C6=CC(=O)OC6)CC[C@]5(O)[C@@H]4CC[C@]3(O)C2)[C@H](O)[C@H](O)[C@H]1O [ouabain]
reduction of YFP intensity (CMV AD169IE2-YFP [3]): ≤ 70%

CO[C@H]1[C@H](O)[C@H](O[C@H]2CC[C@@]3(C=O)[C@H](CC[C@@H]4[C@@H]3CC[C@]3(C)[C@@H](C5=CC(=O)OC5)CC[C@]43O)C2)O[C@@H](C)[C@@H]1O [peruvoside]
reduction of YFP intensity (CMV AD169IE2-YFP [3]): ≤ 70%

COc1cc([C@@H]2c3cc4c(c(O)c3C[C@H]3COC(=O)[C@@H]32)OCO4)cc(OC)c1OC [β-peltatin]
activity at 5.6 µM (CMV AD169IE2-YFP [3]): 20.5 ± 0.41%
